Results published in ChEMBL document CHEMBL3124898, “Constituents of an extract of Cryptocarya rubra housed in a repository with cytotoxic and glucose transport inhibitory effects” (J Nat Prod, 2014).

How the values were obtained:
HT-29 = assay: Cytotoxicity against human HT-29 cells; assay type: functional, cell-based
In short: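 HT-29 human colon cancer cells treated with serial dilutions of test samples. IC50 derived by nonlinear regression. Measured in triplicate in two independent experiments. Paclitaxel served as positive control.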

[1] = molecular target: T1, Solute carrier family 2, facilitated glucose transporter member 1 (Homo sapiens) (UniProt P11166); assay: Inhibition of GLUT-1 in human H1299 cells assessed as 2-deoxy-D-[3H]glucose uptake at 30 uM incubated for 15 mins prior to 2-deoxy-D-[3H]glucose challenge measured after 10 mins by liquid scintillation counting analysis (reference value: 100%); assay type: cell-based; design: scale not given: the % may be the effect or the level left
T1 sequence (whole entry): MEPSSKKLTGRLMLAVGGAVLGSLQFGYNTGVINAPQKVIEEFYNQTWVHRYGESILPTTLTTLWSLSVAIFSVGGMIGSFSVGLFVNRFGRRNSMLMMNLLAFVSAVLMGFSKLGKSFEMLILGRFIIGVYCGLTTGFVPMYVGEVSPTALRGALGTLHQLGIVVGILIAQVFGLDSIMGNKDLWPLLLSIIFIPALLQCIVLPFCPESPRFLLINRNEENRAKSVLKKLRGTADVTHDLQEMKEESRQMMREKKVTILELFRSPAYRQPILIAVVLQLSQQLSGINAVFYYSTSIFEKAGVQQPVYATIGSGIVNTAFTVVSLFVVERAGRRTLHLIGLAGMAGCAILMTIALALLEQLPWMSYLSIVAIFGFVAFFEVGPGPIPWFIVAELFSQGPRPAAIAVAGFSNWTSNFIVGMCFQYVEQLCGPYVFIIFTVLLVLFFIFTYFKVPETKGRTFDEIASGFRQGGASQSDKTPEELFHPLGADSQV
In short: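 Before dosing, H1299 human lung cancer cells were washed and held in serum-free DMEM for 2 h at 37 °C in 10% CO2, then in KRP buffer for 30 min at 37 °C. Compound was added at 30 μM final and incubated 15 min at 37 °C. Uptake was started with 37 MBq/L 2-deoxy-3H glucose plus 1 mM glucose (final) and stopped after 10 min by three cold PBS washes. Cells were NaOH-lysed and lysate radioactivity read by scintillation counting. Vehicle served as negative control and WZB117 (30 μM) as positive control. n = 3.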

P388 = assay: Cytotoxicity against mouse P388 cells; assay type: functional, cell-based

Row | Compound | IC50 (HT-29) | Activity [1] | IC50 (P388)
1 | O=C1CCC[C@@H]2C[C@H](C[C@](O)(CCc3ccccc3)O2)c2c(cc(O)c(C(=O)/C=C/c3ccccc3)c2O)O1 | > 10 µM | – | –
2 | O=C(Oc1cccc(F)c1OC(=O)c1cccc(O)c1)c1cccc(O)c1 | – | 15.7% | –
3 | O=C(O)C[C@H]1CC=CC(=O)/C1=C(O)/C=C/c1ccccc1 | > 10 µg/mL | – | –
4 | CC(=O)O[C@H]1C(=O)[C@@]2(C)[C@H]([C@H](OC(=O)c3ccccc3)[C@]3(O)C[C@H](OC(=O)[C@H](O)[C@@H](NC(=O)c4ccccc4)c4ccccc4)C(C)=C1C3(C)C)[C@]1(OC(C)=O)CO[C@@H]1C[C@@H]2O [PACLITAXEL] | > 10 µM | – | –
5 | O=C1C[C@@H]2C3=C(O[C@H](c4ccccc4)CC3=O)[C@@H]3[C@@H]([C@@H]4C=C5O[C@H](c6ccccc6)CC(=O)[C@@]53[C@H]3CC(=O)O[C@@H]43)[C@@H]2O1 | > 10 µM | – | –
6 | O=C(/C=C/c1ccc(O)cc1)OCCCCCCCCCCCCCCCCOC(=O)/C=C/c1ccc(O)cc1 | > 10 µM | – | –
7 | O=C1C[C@@H]2/C(=C(O)\C=C\c3ccccc3)C(=O)C=C[C@@H]2O1 [CRYPTOCARYONE] | 0.32 µM | 58.7% | 0.04 µM
8 | O=C1C[C@@H]2C3=C(O[C@H](c4ccccc4)CC3=O)[C@@H]3[C@H]([C@@H]2O1)[C@H]1C[C@@H]2OC(=O)C[C@@H]2[C@@]3(C(=O)/C=C/c2ccccc2)C1=O | > 10 µM | – | –
9 | O=C1C[C@@H]2C3=C(C=C[C@@H]2O1)O[C@@H](c1ccccc1)CC3=O [CRYPTOCARYANONE A] | 10.9 µM | – | –
